ChEMBL document CHEMBL1124203, “Phosphinic acid inhibitors of D-alanyl-D-alanine ligase” (J Med Chem, 1988)
Converted amounts (≈) assume the structure as drawn.

Columns and labels:
Enterobacter cloacae [1] = assay: Minimum inhibitory concentration required for growth inhibition of cloacae 2647
Enterococcus faecalis [2] = assay: Minimum inhibitory concentration required for growth inhibition of Streptococcus faecalis 2864
Escherichia coli [3] = assay: Minimum inhibitory concentration required for growth inhibition of Escherichia coli DC2 4353
Proteus vulgaris [4] = assay: Minimum inhibitory concentration required for growth inhibition of proteus vulgaris 2829
[5] = system: D-alanine--D-alanine ligase (Enterococcus faecalis); assay: ATP dependent inhibition of D-alanine--D-alanine ligase after 4 hours at 10 uM concentration
Pseudomonas aeruginosa [6] = assay: Minimum inhibitory concentration required for growth inhibition of Pseudomonas aeruginosa 4279
Klebsiella pneumoniae [7] = assay: Minimum inhibitory concentration required for growth inhibition of Klebsiella pneumoniae 4005
Staphylococcus aureus [8] = assay: Minimum inhibitory concentration required for growth inhibition of Staphylococcus aureus 2865
Serratia marcescens [9] = assay: Minimum inhibitory concentration required for growth inhibition of Serratia marcescens 2840
[10] = system: D-alanine--D-alanine ligase (Enterococcus faecalis); assay: ATP dependent inhibition of D-alanine--D-alanine ligase after 24 hours at 10 uM concentration
Salmonella typhimurium [11] = assay: Minimum inhibitory concentration required for inhibition of D-alanyl-D-alanine ligase from Salmonella Typhimurium 3860; format: functional, Salmonella enterica subsp. enterica serovar Typhimurium; conditions: Salmonella enterica
Procedure, shortened: (§1)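 Organisms were mostly subcultured from agar into trypticase soy broth, 35 °C for 20 h; Pseudomonas was shaken at 250 rpm. MIC was the lowest concentration giving no visible growth or fewer than five colonies per spot.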

Serratia marcescens [12] = assay: Minimum inhibitory concentration required for inhibition of D-alanyl-D-alanine ligase from Serratia marcescens 2840; format: functional
Procedure, shortened: as §1

Escherichia coli [13] = assay: Minimum inhibitory concentration required for inhibition of D-alanyl-D-alanine ligase from Escherichia coli 2891; format: functional
Procedure, shortened: as §1

Escherichia coli [14] = assay: Minimum inhibitory concentration required for inhibition of D-alanyl-D-alanine ligase from Escherichia coli Tem 2+ 4351; format: functional
Procedure, shortened: as §1

Enterobacter cloacae [15] = assay: Minimum inhibitory concentration required for inhibition of D-alanyl-D-alanine ligase from cloacae 2647; format: functional
Procedure, shortened: as §1

Pseudomonas aeruginosa [16] = assay: Minimum inhibitory concentration required for inhibition of D-alanyl-D-alanine ligase from Pseudomonas aeruginosa 4279; format: functional
Procedure, shortened: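 Inocula were subcultured from agar into trypticase soy broth and grown at 35 °C for 20 h, with the Pseudomonas strain shaken at 250 rpm. MIC was taken as the lowest concentration giving no visible growth or fewer than five colonies per inoculation spot.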

Staphylococcus aureus [17] = assay: Minimum inhibitory concentration required for inhibition of D-alanyl-D-alanine ligase from Staphylococcus aureus 2865; format: functional
Procedure, shortened: as §1

Klebsiella pneumoniae [18] = assay: Minimum inhibitory concentration required for inhibition of D-alanyl-D-alanine ligase from Klebsiella pneumoniae 4005; format: functional
Procedure, shortened: as §1

Escherichia coli [19] = assay: Minimum inhibitory concentration required for inhibition of D-alanyl-D-alanine ligase from Escherichia coli DC2 4353; format: functional
Procedure, shortened: as §1

Enterococcus faecalis [20] = assay: Minimum inhibitory concentration required for inhibition of D-alanyl-D-alanine ligase from Streptococcus faecalis 2864; format: functional
Procedure, shortened: as §1

Proteus vulgaris [21] = assay: Minimum inhibitory concentration required for inhibition of D-alanyl-D-alanine ligase from proteus vulgaris 2829; format: functional
Procedure, shortened: as §1

Escherichia coli [22] = assay: Minimum inhibitory concentration required for inhibition of D-alanyl-D-alanine ligase from Escherichia coli Tem 2+ 4351 in the presence of F-D-Ala ug/mL; format: functional
Pseudomonas aeruginosa [23] = assay: Minimum inhibitory concentration required for inhibition of D-alanyl-D-alanine ligase from Pseudomonas aeruginosa 4279 in the presence of F-D-Ala ug/mL; format: functional
Klebsiella pneumoniae [24] = assay: The inhibition of D-alanyl-D-alanine ligase from Klebsiella pneumoniae 4005 in the presence of F-D-Ala ug/mL; format: functional
Enterococcus faecalis [25] = assay: Minimum inhibitory concentration required for inhibition of D-alanyl-D-alanine ligase from Streptococcus faecalis 2864 in the presence of F-D-Ala ug/mL; format: functional
Salmonella typhimurium [26] = assay: Minimum inhibitory concentration required for growth inhibition of Salmonella Typhimurium 3860; conditions: Salmonella enterica subsp. enterica serovar Typhimurium
Escherichia coli [27] = assay: Minimum inhibitory concentration required for growth inhibition of Escherichia coli 2891

| SMILES | MIC (Enterobacter cloacae [1]) [µg/mL] | MIC (Enterococcus faecalis [2]) [µg/mL] | MIC (Escherichia coli [3]) [µg/mL] | MIC (Proteus vulgaris [4]) [µg/mL] | inhibition [5] [%] | MIC (Pseudomonas aeruginosa [6]) [µg/mL] | MIC (Klebsiella pneumoniae [7]) [µg/mL] | MIC (Staphylococcus aureus [8]) [µg/mL] | MIC (Serratia marcescens [9]) [µg/mL] | inhibition [10] [%] | MIC (Escherichia coli [14]) [µg/mL] | MIC (Pseudomonas aeruginosa [16]) [µg/mL] | MIC (Klebsiella pneumoniae [18]) [µg/mL] | MIC (Enterococcus faecalis [20]) [µg/mL] | MIC (Salmonella typhimurium [26]) [µg/mL] | MIC (Escherichia coli [27]) [µg/mL] | further results |
| --- | --- | --- | --- | --- | --- | --- | --- | --- | --- | --- | --- | --- | --- | --- | --- | --- | --- |
| CSC(CP(=O)(O)C(C)N)C(=O)O (centres undefined) | 128 (≈ 563 µM) | 4 (≈ 17.6 µM) | 64 (≈ 282 µM) | 4 (≈ 17.6 µM) | 96 | 64 (≈ 282 µM) | 128 (≈ 563 µM) | > 256 | 256 (≈ 1130 µM) | 96 | – | – | – | – | – | – | – |
| CCCCCCCC(CP(=O)(O)[C@@H](C)N)C(=O)O (some centres undefined) | – | – | – | – | 75 | – | – | – | – | 53 | 128 (≈ 458 µM) | > 256 | 64 (≈ 229 µM) | 64 (≈ 229 µM) | – | – | MIC (Salmonella typhimurium [11]): 128 µg/mL (≈ 458 µM); MIC (Serratia marcescens [12]): > 256 µg/mL; MIC (Escherichia coli [13]): 128 µg/mL (≈ 458 µM); MIC (Enterobacter cloacae [15]): 256 µg/mL (≈ 917 µM); MIC (Staphylococcus aureus [17]): 128 µg/mL (≈ 458 µM); MIC (Escherichia coli [19]): 32 µg/mL (≈ 115 µM); MIC (Proteus vulgaris [21]): 128 µg/mL (≈ 458 µM) |
| C[C@@H](CP(=O)(O)[C@@H](C)N)C(=O)O | – | – | – | – | – | – | – | – | – | – | 128 (≈ 656 µM) | 128 (≈ 656 µM) | 128 (≈ 656 µM) | 128 (≈ 656 µM) | – | – | MIC (Escherichia coli [22]): 128 µg/mL; MIC (Pseudomonas aeruginosa [23]): 128 µg/mL; MIC (Klebsiella pneumoniae [24]): 128 µg/mL; MIC (Enterococcus faecalis [25]): 8 µg/mL |
| CC(N)P(=O)(O)CC(CCCc1ccccc1)C(=O)O (centres undefined) | > 256 | 256 (≈ 855 µM) | 128 (≈ 428 µM) | > 256 | – | > 256 | 256 (≈ 855 µM) | 256 (≈ 855 µM) | > 256 | – | – | – | – | – | 128 (≈ 428 µM) | 128 (≈ 428 µM) | – |
| CCC(CP(=O)(O)C(C)N)C(=O)O (centres undefined) | 256 (≈ 1220 µM) | 2 (≈ 9.56 µM) | 8 (≈ 38.2 µM) | 128 (≈ 612 µM) | – | – | – | > 256 | > 256 | – | – | – | – | – | > 256 | 256 (≈ 1220 µM) | – |
